Results reported in ChEMBL document CHEMBL1287703, “Essential structural features of TNF-α lectin-like domain derived peptides for activation of amiloride-sensitive sodium current in A549 cells” (J Med Chem, 2010).
The source made the active and inactive calls. The rule behind the calls is not given here. Where a SMILES comes first, the peptide text is derived from it. Bridges are numbered along the chain shown (N, C = ends).

Tests used:
Assay type in all cases: cell-based
A549 [1] = experiment: Activation of amiloride-sensitive epithelial sodium channel in human A549 cells up to 480 nM at holding potential -100 to + 100 mV by whole cell patch clamp technique
Method in brief: (§1)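 A549 cells (passages 80–90) were grown in DMEM/F12 with 10% FBS and 1% penicillin-streptomycin, then whole-cell patch-clamped at 19–22°C, 24–48 h after plating. After a 5 min equilibration, Eh was stepped from −100 to +100 mV in 20 mV steps, 1 min each. A 5 min control preceded cumulative bath peptide addition (3.5–480 nM final), with amiloride added at the end. EC50 was fitted at −100 mV.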

A549 [2] = experiment: Activation of tetraethylammonium-sensitive potassium channel in human A549 cells at 120 nM at holding potential -100 mV by whole cell patch clamp technique
A549 [3] = experiment: Activation of amiloride-sensitive epithelial sodium channel in human A549 cells at 120 nM at holding potential -100 to + 100 mV by whole cell patch clamp technique; method in brief: as §1

Row | SMILES | Activity (A549 [1]) | Activity (A549 [2]) [%] | Activity (A549 [3]) [%]
1 | C[C@@H]1NC(=O)CNC(=O)[C@H](CCC(=O)O)NC(=O)[C@@H]2CCCN2C(=O)[C@H]([C@H](C)O)NC(=O)[C@H](CCC(=O)O)NC(=O)[C@H](CCCNC(=N)N)NC(=O)[C@H](CCC(N)=O)NC(=O)CNC(=O)CCCCCNC(=O)CNC(=O)[C@H](Cc2ccc(O)cc2)NC(=O)[C@H](Cc2c[nH]c3ccccc23)NC(=O)[C@@H]2CCCN2C(=O)[C@H](CCCCN)NC(=O)[C@H](C)NC(=O)[C@H](CCC(=O)O)NC1=O | inactive | – | –
2 | C[C@@H]1NC(=O)CNC(=O)[C@H](CCC(=O)O)NC(=O)[C@@H]2CCCN2C(=O)[C@H]([C@H](C)O)NC(=O)[C@H](CCC(=O)O)NC(=O)[C@H](CCCNC(=N)N)NC(=O)[C@H](CCC(N)=O)NC(=O)[C@@H](N)CSSC[C@@H](C(=O)O)NC(=O)CNC(=O)CNC(=O)[C@H](CCCCN)NC(=O)[C@H](C)NC(=O)[C@H](CCC(=O)O)NC1=O | inactive | – | –
3 | C[C@@H]1NC(=O)CNC(=O)[C@H](CCC(=O)O)NC(=O)[C@@H]2CCCN2C(=O)[C@H]([C@H](C)O)NC(=O)[C@H](CCC(=O)O)NC(=O)[C@H](CCCNC(=N)N)NC(=O)[C@H](CCC(N)=O)NC(=O)CNC(=O)[C@@H](N)CSSC[C@@H](C(=O)O)NC(=O)[C@H](Cc2ccc(O)cc2)NC(=O)[C@H](Cc2c[nH]c3ccccc23)NC(=O)[C@@H]2CCCN2C(=O)[C@H](CCCCN)NC(=O)[C@H](C)NC(=O)[C@H](CCC(=O)O)NC1=O | – | 0.6 | 99.4
4 | C[C@@H]1NC(=O)CNC(=O)[C@H](C)NC(=O)[C@@H]2CCCN2C(=O)[C@H](C)NC(=O)[C@H](CCC(=O)O)NC(=O)[C@H](CCCNC(=N)N)NC(=O)[C@H](CCC(N)=O)NC(=O)CNC(=O)[C@@H](N)CSSC[C@@H](C(=O)O)NC(=O)[C@H](Cc2ccc(O)cc2)NC(=O)[C@H](Cc2c[nH]c3ccccc23)NC(=O)[C@@H]2CCCN2C(=O)[C@H](CCCCN)NC(=O)[C@H](C)NC(=O)[C@H](C)NC1=O (H-CGQREAPAGAAAKPWYC-OH; disulfide 1-17) | inactive | – | –
5 | C[C@@H]1NC(=O)CNC(=O)[C@H](CCC(=O)O)NC(=O)[C@@H]2CCCN2C(=O)[C@H]([C@H](C)O)NC(=O)[C@H](CCC(=O)O)NC(=O)[C@H](CCCNC(=N)N)NC(=O)[C@H](CCC(N)=O)NC(=O)CNC(=O)CCCCCCNC(=O)[C@H](Cc2ccc(O)cc2)NC(=O)[C@H](Cc2c[nH]c3ccccc23)NC(=O)[C@@H]2CCCN2C(=O)[C@H](CCCCN)NC(=O)[C@H](C)NC(=O)[C@H](CCC(=O)O)NC1=O | inactive | – | –
6 | C[C@@H]1NC(=O)CNC(=O)[C@H](CCC(=O)O)NC(=O)[C@@H]2CCCN2C(=O)[C@H]([C@H](C)O)NC(=O)[C@H](CCC(=O)O)NC(=O)[C@H](CCCNC(=N)N)NC(=O)[C@H](CCC(N)=O)NC(=O)CNC(=O)CCCNC(=O)CNC(=O)[C@H](Cc2ccc(O)cc2)NC(=O)[C@H](Cc2c[nH]c3ccccc23)NC(=O)[C@@H]2CCCN2C(=O)[C@H](CCCCN)NC(=O)[C@H](C)NC(=O)[C@H](CCC(=O)O)NC1=O | inactive | – | –
